Experimental data pooled from the literature.
Each line is one published result; the experiments were not run side by side. pEC50, pIC50: −log10 of the molar value.
Read-out: cell growth or viability

SMILES | cell line | method | tested at | time | quantity | result
C[C@H](Nc1ccc2c(c1)OCCn1cc(N3C(=O)OC[C@H]3C(F)F)nc1-2)C(N)=O | BT-20 | ATP luminescence | – | 5 days | pEC50 | 6.35
O=c1cc(OCc2cc(-c3ccccn3)no2)c2ccccc2o1 | Z-138 | MTS | – | 72 h | pIC50 | < 4.00
Cc1nc(Nc2ncc(C(=O)Nc3c(C)cccc3Cl)s2)cc(N2CC[C@H](O)C2)n1 | Z-138 | ATP luminescence | 10 µM | 72 h | inhibition | 56%
Cc1n[nH]c2ccc3nc(-c4ccc(C(=O)NCCN(C)C)cc4F)c4c(c3c12)CCCCC4 | G-361 | – | – | 72 h | GI50 | > 10 µM
O=C1C(=Nc2ccc(Cl)cc2Br)c2ccccc2N1Cc1ccc(Br)cc1 | B16 | MTT | – | 48 h | pIC50 | 5.78
FC(F)(F)c1cc(OCc2cc(-c3ccccc3)no2)c2ccccc2n1 | Z-138 | MTS | – | 72 h | pIC50 | 4.17
C=CCN1C(=O)C(=Nc2cccc(C)c2)c2ccccc21 | B16 | MTT | – | 48 h | pIC50 | 4.54
CCc1nc(C(N)=O)c(Nc2ccc(N3CCC(N4CCN(C)CC4)CC3)c(OC)c2)nc1NC1CCOCC1 | G-361 | – | – | 72 h | GI50 | 1.17 µM
Cc1nc(NC(=O)N2CCC[C@H]2C(N)=O)sc1-c1ccnc(C(C)(C)C(F)(F)F)c1 | BT-20 | ATP luminescence | – | 5 days | pEC50 | 5.61
CN(C)CCNC(=O)c1ccc(-c2nc3ccc4[nH]ncc4c3c3c2CCCCC3)cc1 | G-361 | – | – | 72 h | GI50 | > 10 µM
Cc1ccc(CN2C(=O)C(=Nc3c(C(C)C)cccc3C(C)C)c3ccccc32)cc1 | B16 | MTT | – | 48 h | pIC50 | 4.24
CN(C)CCNC(=O)c1ccc(-c2nc3ccc4[nH]ncc4c3c3c2CCCCC3)c(F)c1 | G-361 | – | – | 72 h | GI50 | 3.55 µM
O=C(CCc1ccc(Cl)cc1)N1C(=O)C(=Nc2ccc(Cl)cc2Br)c2ccccc21 | B16 | MTT | – | 48 h | pIC50 | 4.63
N#Cc1ccc(-c2cc(COc3cc(=O)oc4ccccc34)on2)cc1 | Z-138 | MTS | – | 72 h | pIC50 | < 4.00
